Measurements reported in ChEMBL document CHEMBL1146344, “Design, synthesis, and evaluation of 2-aryl-3-heteroaryl-1,3-thiazolidin-4-ones as anti-HIV agents” (Bioorg Med Chem, 2007).

What was measured:
[1] = Cytotoxicity against MT4 cells; type: cell-based; conditions: human
Method in brief: (§1)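 Mock-infected MT-4 or CEM cultures exposed to compound dilutions at 37 °C, with incubation times as in the antiviral runs. Viable cell number determined. Means of at least two separate experiments.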

[2] = Cytotoxicity against CEM cells; type: cell-based; conditions: human, CEM (CCRF-CEM) cells; method in brief: as §1

Fc1cccc(F)c1C1SCc2nc3ccccc3n21 (configuration not stated) [THIAZOLOBENZIMIDAZOLE]
CC50 [1]: 19.2 µM | CC50 [2]: 50 µM
